From ChEMBL document CHEMBL1125107, “Cephalosporin 3'-quinolone esters with a dual mode of action” (J Med Chem, 1990)
≈ marks a conversion by molar mass, not a printed value.

Tests used:
Citrobacter freundii = assay: In vitro antibacterial activity was determined against Citrobacter freundii BS-16; assay type: functional
In short: (§1)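 MIC by serial 2-fold dilution in Mueller-Hinton broth; results given as minimum inhibitory concentrations (nmol/mL).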

Enterobacter cloacae [1] = assay: In vitro antibacterial activity was determined against Enterobacter cloacae P99 (Class Ia beta-lactamase overproducer); assay type: functional; in short: as §1
Escherichia coli [2] = assay: In vitro antibacterial activity was determined against Escherichia coli TEM-1 (TEM-1 (class IIIa) beta-lactamase producer); assay type: functional; in short: as §1
Proteus mirabilis [3] = assay: In vitro antibacterial activity was determined against Proteus mirabilis 90; assay type: functional; in short: as §1
Proteus vulgaris [4] = assay: In vitro antibacterial activity was determined against Proteus vulgaris 1028BC (Class Ic beta-lactamase overproducer; assay type: functional; in short: as §1
Serratia marcescens = assay: In vitro antibacterial activity was determined against Serratia marcescens 1071; assay type: functional
In short: (§2)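 Broth MIC determination: serial 2-fold dilutions in Mueller-Hinton broth by standard methodology; the lowest concentration inhibiting growth is reported as the MIC, in nmol/mL.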

Staphylococcus aureus [5] = assay: In vitro antibacterial activity was determined against Staphylococcus aureus 1059B (inducible, high level beta-lactamase producer); assay type: functional
In short: (§3)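 Serial 2-fold broth dilution in Mueller-Hinton broth, run by standard methodology; read-out is the minimum inhibitory concentration (MIC).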

Staphylococcus aureus [6] = assay: In vitro antibacterial activity was determined against Staphylococcus aureus ATCC 29213 (inducible, low level beta-lactamase producer); assay type: functional; in short: as §3
Streptococcus pneumoniae [7] = assay: (§4) In vitro antibacterial activity was determined against Streptococcus pneumoniae 6301; assay type: functional; in short: as §2
Streptococcus pyogenes [8] = assay: In vitro antibacterial activity was determined against Streptococcus pyogenes 4; assay type: functional; in short: as §2
Pseudomonas aeruginosa [9] = assay: In vitro antibacterial activity was determined against Pseudomonas aeruginosa 18S/H (Class Id beta-lactamase overproducer); assay type: functional; in short: as §2
Enterococcus faecalis = assay: In vitro antibacterial activity was determined against Enterococcus faecalis ATCC 29212; assay type: functional; in short: as §1
Staphylococcus aureus [10] = assay: In vitro antibacterial activity was determined against Staphylococcus aureus 95 (Methicillin-resistant, high-level beta-lactamase producer); assay type: functional; in short: as §3
[11] = Half life period in rat after (i.v.) administration of a dose of 20 mg/kg; assay type: ADME, organism-based; parameters: dose 20 mg/kg, route intravenous; conditions: in vivo, iv
In short: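 Rats given 20 mg/kg iv; plasma half-life determined.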

[12] = Evaluated for its stability in human plasma pH 6.5 at 37 degrees Celsius as determined by HPLC analysis; assay type: ADME
Escherichia coli [13] = assay: In vitro antibacterial activity was determined against Escherichia coli UB 1005; assay type: functional; in short: as §1
[14] = Toxicity was determined; assay type: organism-based; conditions: mouse, in vivo
In short: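 Acute toxicity in mice after intravenous dosing, expressed as LD50 (mg/kg iv).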

Proteus vulgaris [15] = assay: In vitro antibacterial activity was determined against Proteus vulgaris 1028 BC (Class Ic beta-lactamase overproducer); assay type: functional; in short: as §1
Staphylococcus aureus [16] = assay: In vitro antibacterial activity was determined against Staphylococcus aureus 1059B ( inducible, high level beta-lactamase producer); assay type: functional; in short: as §2
Staphylococcus aureus [17] = assay: In vitro antibacterial activity was determined against Staphylococcus aureus ATCC 29213 ( inducible, low level beta-lactamase producer); assay type: functional; in short: as §2
Pseudomonas aeruginosa [18] = assay: In vitro antibacterial activity was determined against Pseudomonas aeruginosa ATCC 27853; assay type: functional; in short: as §2
Pseudomonas aeruginosa [19] = assay: In vitro antibacterial activity was determined against Pseudomonas aeruginosa 18S/H ( Class Id beta-lactamase overproducer); assay type: functional; in short: as §2
[20] = Evaluated for its stability in Mueller-Hinton broth at 37 degrees Celsius as determined by HPLC analysis; conditions: pH 6.5
Escherichia coli [21] = assay: Evaluated for the minimum inhibitory concentration against Escherichia coli UB 1005; assay type: functional; in short: as §1
Pseudomonas aeruginosa [22] = assay: Minimum inhibitory concentration against Pseudomonas aeruginosa ATCC 27853; assay type: functional; in short: as §2
Proteus vulgaris [23] = assay: Minimum inhibitory concentration against Proteus vulgaris 1028 BC (Class Ic beta-lactamase overproducer); assay type: functional; in short: as §2
Pseudomonas aeruginosa [24] = assay: Evaluated for the minimum inhibitory concentration against Pseudomonas aeruginosa 18S/H (Class Id beta-lactamase overproducer); assay type: functional; in short: as §1
Streptococcus pneumoniae [25] = assay: Minimum inhibitory concentration against Streptococcus pneumoniae 6301; assay type: functional; in short: as §2
Streptococcus pyogenes [26] = assay: Minimum inhibitory concentration against Streptococcus pyogenes 4; assay type: functional; in short: as §2
Staphylococcus aureus [27] = assay: Minimum inhibitory concentration against Staphylococcus aureus 95 (Methicillin-resistant, high-level beta-lactamase producer); assay type: functional; in short: as §3
Proteus mirabilis [28] = assay: Evaluated for the minimum inhibitory concentration against Proteus mirabilis 90
Pseudomonas aeruginosa [29] = assay: Evaluated for the minimum inhibitory concentration against Pseudomonas aeruginosa 18S/H ( Class Id beta-lactamase overproducer); assay type: functional; in short: as §1
Proteus vulgaris [30] = assay: Evaluated for the minimum inhibitory concentration against Proteus vulgaris 1028 BC ( Class Ic beta-lactamase overproducer); assay type: functional; in short: as §1
Enterobacter cloacae [31] = assay: Evaluated for the minimum inhibitory concentration against Enterobacter cloacae P99 ( Class Ia beta-lactamase overproducer); assay type: functional; in short: as §1
Proteus vulgaris [32] = assay: Evaluated for the minimum inhibitory concentration against Proteus vulgaris 1028 BC ( Class Ic beta-lactamase overproducer; assay type: functional; in short: as §1
Staphylococcus aureus [33] = assay: Evaluated for the minimum inhibitory concentration against Staphylococcus aureus ATCC 29213 ( inducible, low level beta-lactamase producer); assay type: functional; in short: as §3
Staphylococcus aureus [34] = assay: Evaluated for the minimum inhibitory concentration against Staphylococcus aureus 1059B ( inducible, high level beta-lactamase producer); assay type: functional; in short: as §3
Escherichia coli [35] = assay: In vivo effective dose against mice infected with Escherichia coli 257; assay type: functional
In short: (§5)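 Mouse protection test against systemic infection, run by literature procedures; the compound was given subcutaneously, and the effective dose (ED50, mg/kg) was determined.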

Escherichia coli [36] = assay: In vitro antibacterial activity was determined against Escherichia coli DC-O; assay type: functional; in short: as §1
Micrococcus luteus = assay: In vitro antibacterial activity was determined against Micrococcus luteus PCI; assay type: functional; in short: as §1
Streptococcus pyogenes [37] = assay: In vivo effective dose against mice infected with streptococcus pyogenes 4; assay type: functional; in short: as §5
Streptococcus pneumoniae [38] = assay: as §4; assay type: functional; in short: as §2; remark: listed apart in the source

| SMILES | MIC (Citrobacter freundii) [µg/mL] | MIC (Enterobacter cloacae [1]) [µg/mL] | MIC (Escherichia coli [2]) [µg/mL] | MIC (Proteus mirabilis [3]) [µg/mL] | MIC (Serratia marcescens) [µg/mL] | MIC (Staphylococcus aureus [6]) [µg/mL] | MIC (Streptococcus pneumoniae [7]) [µg/mL] | MIC (Streptococcus pyogenes [8]) [µg/mL] | MIC (Pseudomonas aeruginosa [9]) [µg/mL] | MIC (Enterococcus faecalis) [µg/mL] | MIC (Staphylococcus aureus [10]) [µg/mL] | MIC (Proteus vulgaris [15]) [µg/mL] | MIC (Staphylococcus aureus [16]) [µg/mL] | MIC (Pseudomonas aeruginosa [18]) [µg/mL] | MIC (Escherichia coli [21]) [µg/mL] | MIC (Pseudomonas aeruginosa [22]) [µg/mL] | MIC (Streptococcus pneumoniae [25]) [µg/mL] | MIC (Streptococcus pyogenes [26]) [µg/mL] | MIC (Staphylococcus aureus [27]) [µg/mL] | MIC (Pseudomonas aeruginosa [29]) [µg/mL] | further results |
| --- | --- | --- | --- | --- | --- | --- | --- | --- | --- | --- | --- | --- | --- | --- | --- | --- | --- | --- | --- | --- | --- |
| CCn1cc(C(=O)O)c(=O)c2cc(F)c(N3CCSCC3)cc21 | 16 (≈ 47.6 µM) | 0.125 (≈ 0.372 µM) | 0.5 (≈ 1.49 µM) | 16 (≈ 47.6 µM) | 0.25 (≈ 0.743 µM) | 0.063 (≈ 0.187 µM) | 16 (≈ 47.6 µM) | 8 (≈ 23.8 µM) | 1 (≈ 2.97 µM) | 1 (≈ 2.97 µM) | 0.063 (≈ 0.187 µM) | – | – | – | – | – | – | – | – | – | MIC (Proteus vulgaris [4]): 0.5 µg/mL (≈ 1.49 µM); MIC (Staphylococcus aureus [5]): 0.125 µg/mL (≈ 0.372 µM) |
| CCn1cc(C(=O)OCC2=C(C(=O)O)N3C(=O)[C@@H](NC(=O)COc4ccccc4)C3SC2)c(=O)c2cc3c(cc21)OCO3 (stereo partly drawn) | 2 (≈ 3.29 µM) | 0.5 (≈ 0.823 µM) | 1 (≈ 1.65 µM) | 4 (≈ 6.58 µM) | 1 (≈ 1.65 µM) | – | – | – | – | 64 (≈ 105 µM) | 4 (≈ 6.58 µM) | 0.25 (≈ 0.411 µM) | 0.5 (≈ 0.823 µM) | > 256 | – | – | – | – | – | – | half-life [11]: 0.217 h; half-life [12]: 6 h; MIC (Escherichia coli [13]): 32 µg/mL (≈ 52.7 µM); LD50 [14]: > 500 mg/kg; MIC (Staphylococcus aureus [17]): 0.25 µg/mL (≈ 0.411 µM); MIC (Pseudomonas aeruginosa [19]): 16 µg/mL (≈ 26.3 µM); half-life [20]: 11.2 h |
| CN1CCN(c2c(F)cc3c(=O)c(C(=O)OCC4=C(C(=O)O)N5C(=O)[C@@H](NC=O)C5SC4)cn(CCF)c3c2F)CC1 (stereo partly drawn) | – | – | – | – | – | – | – | – | – | – | – | – | – | – | 32 (≈ 52.5 µM) | > 128 | 0.25 (≈ 0.41 µM) | 0.25 (≈ 0.41 µM) | 32 (≈ 52.5 µM) | – | MIC (Proteus vulgaris [23]): 0.5 µg/mL (≈ 0.82 µM); MIC (Pseudomonas aeruginosa [24]): 64 µg/mL (≈ 105 µM); MIC (Proteus mirabilis [28]): 32 µg/mL (≈ 52.5 µM) |
| CCn1cc(C(=O)OCC2=C(C(=O)O)N3C(=O)[C@@H](NC(=O)/C(=N/OC)c4csc(N)n4)C3SC2)c(=O)c2cc(F)c(N3CCCC3)cc21 (stereo partly drawn) | – | – | – | – | – | – | – | – | – | – | – | – | – | – | 0.5 (≈ 0.715 µM) | > 128 | < 0.008 | 1 (≈ 1.43 µM) | 0.5 (≈ 0.715 µM) | 32 (≈ 45.7 µM) | MIC (Proteus vulgaris [30]): 4 µg/mL (≈ 5.72 µM) |
| CCn1cc(C(=O)O)c(=O)c2cc(F)c(N3CCN(C=O)CC3)cc21 [4-N-FORMYL-1-PIPERAZINYL-NORFLOXACIN] | – | – | – | – | – | – | – | – | – | – | – | – | – | – | – | 16 (≈ 46.1 µM) | 8 (≈ 23 µM) | 8 (≈ 23 µM) | 1 (≈ 2.88 µM) | 2 (≈ 5.76 µM) | MIC (Enterobacter cloacae [31]): 0.5 µg/mL (≈ 1.44 µM); MIC (Proteus vulgaris [32]): 0.5 µg/mL (≈ 1.44 µM); MIC (Staphylococcus aureus [33]): 1 µg/mL (≈ 2.88 µM); MIC (Staphylococcus aureus [34]): 1 µg/mL (≈ 2.88 µM) |
| CN1CCN(c2c(F)cc3c(=O)c(C(=O)O)cn(CCF)c3c2F)CC1 [FLEROXACIN] | 1 (≈ 2.71 µM) | 0.125 (≈ 0.338 µM) | 0.125 (≈ 0.338 µM) | 0.5 (≈ 1.35 µM) | 0.25 (≈ 0.677 µM) | 0.5 (≈ 1.35 µM) | 4 (≈ 10.8 µM) | 1 (≈ 2.71 µM) | 2 (≈ 5.42 µM) | 4 (≈ 10.8 µM) | 0.5 (≈ 1.35 µM) | 0.25 (≈ 0.677 µM) | 0.5 (≈ 1.35 µM) | 4 (≈ 10.8 µM) | – | – | – | – | – | – | ED50 (Escherichia coli [35]): 0.4 mg/kg; MIC (Escherichia coli [36]): 1.19 µM (≈ 0.44 µg/mL); MIC (Micrococcus luteus): 38.2 µM (≈ 14.1 µg/mL); ED50 (Streptococcus pyogenes [37]): 183 mg/kg; MIC (Streptococcus pneumoniae [38]): 9.53 µM (≈ 3.52 µg/mL) |
